Source: ChEMBL document CHEMBL3596140, “Bisleuconothine A Induces Autophagosome Formation by Interfering with AKT-mTOR Signaling Pathway” (J Nat Prod, 2015)
Active and inactive are the calls of the source. No cut-off for these calls is given here.

Columns and labels:
A549 [1] = assay: Prevention of autophagosome degradation in human A549 cells assessed as upregulation of p62 expression at 5 uM after 6 hrs by Western blot analysis; format: functional, cell-based
Summary of the method: (§1)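 A549 cells kept in serum-free medium for 1 h, then exposed to 6 μM compound or 5 μM everolimus, with or without bafilomycin A1 (400 nM), for 6 h. LC3 and p62 levels in lysates assessed by Western blot to follow autophagic flux.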

A549 [2] = assay: Induction of autophagy in human A549 cells assessed as increase in conversion of LC3-1 to LC3-2 at 5 uM after 6 hrs by Western blot analysis; format: functional, cell-based; summary of the method: as §1
A549 [3] = assay: Induction of autophagic punctation in human A549 cells assessed as increase of puncta with LC3 at 5 uM after 6 hrs by immunofluorescence staining-based microscopic analysis relative to control; format: functional, cell-based
Summary of the method: (§2)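 A549 cells on chamber slides placed in serum-free medium for 1 h, then exposed for 6 h to 6 μM compound, 5 μM everolimus or 400 nM bafilomycin A1. Fixed in ice-cold methanol for 15 min at −20 °C and blocked. Stained for LC3B, LAMP2 and p62 with Alexa Fluor 488/546/647 secondaries, mounted with DAPI, and puncta assessed by fluorescence microscopy.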

A549 [4] = assay: Induction of autophagic punctation in human A549 cells assessed as increase of puncta with p62 at 5 uM after 6 hrs by immunofluorescence staining-based microscopic analysis relative to control; format: functional, cell-based; summary of the method: as §2
[5] = biological target: Serine/threonine-protein kinase mTOR (Homo sapiens) (UniProt P42345); assay: Inhibition of mTOR phosphorylation at ser2448 in human A549 cells at 5 uM after 3 to 24 hrs by Western blot analysis; format: cell-based
Summary of the method: (§3)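 A549 total lysates harvested 3, 6, 12 or 24 h after exposure to 6 μM compound or 5 μM everolimus. Western blot on PVDF with antibodies to phospho-mTOR Ser2448, phospho-AKT Thr308 and Ser473, phospho-p70S6K Thr389, phospho-PDK1 Ser241 and PRAS40 Thr246, alongside total proteins and β-actin.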

[6] = biological target: Serine/threonine-protein kinase mTOR (Homo sapiens) (UniProt P42345); assay: Inhibition of mTOR in human A549 cells assessed as downregulation of p70S6K phosphorylation at thr389 at 5 uM after 3 to 24 hrs by Western blot analysis; format: cell-based; summary of the method: as §3
A549 [7] = assay: Inhibition of AKT in human A549 cells assessed as downregulation of PRAS40 phosphorylation at thr246 at 5 uM after 3 to 12 hrs by Western blot analysis; format: cell-based; summary of the method: as §3
A549 [8] = assay: Cytostatic activity against human A549 cells by MTT assay; format: functional, cell-based
Summary of the method: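 A549 cells in medium with 10% FBS and 1% penicillin–streptomycin, exposed to compound for 48 h. MTT (5 mg/mL stock) added at the end of exposure, then 3 h further incubation. Formazan dissolved in DMSO and read at 550 nm (reference 700 nm) as a measure of succinate dehydrogenase activity. IC50 taken from the concentration–response curve. Microscopy used for confirmation.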

A549 [9] = assay: Cytotoxicity against human A549 cells assessed as induction of cell death at 24 uM after 48 hrs by microscopic analysis; format: functional, cell-based
A549 [10] = assay: Induction of reactive oxygen species generation in human A549 cells at 6 uM incubated in dark for 1 hr by H2DCFDA dye-based flow cytometric analysis; format: functional, cell-based
Summary of the method: (§4)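 A549 cells (4 × 10^5 cells/dish) preloaded with 20 μM H2DCFDA for 1 h, then exposed to compound (6 or 24 μM) for 1 h in the dark at 37 °C. H2O2 at 100 μM served as positive control. Cells washed, resuspended in FACS buffer with 0.3% BSA, and analysed by flow cytometry for intracellular DCF fluorescence intensity.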

A549 [11] = assay: Induction of reactive oxygen species generation in human A549 cells at 24 uM incubated in dark for 1 hr by H2DCFDA dye-based flow cytometric analysis; format: functional, cell-based; summary of the method: as §4
A549 [12] = assay: Induction of apoptosis in human A549 cells at 24 uM after 24 hrs by FITC-annexin V/propidium iodide staining-based flow cytometric analysis; format: functional, cell-based
Summary of the method: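 A549 cells (5 × 10^5 cells/dish) exposed to compound (24 μM, or 100 nM for vinblastine) for 24 h. Cells washed twice with PBS and stained with FITC–annexin V plus propidium iodide in FACS buffer with 0.3% BSA. Quadrant distribution read by flow cytometry against untreated cells.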

A549 [13] = assay: Effect on Bcl-XL protein expression in human A549 cells at 24 uM after 6 to 24 hrs by Western blot analysis; format: functional, cell-based
Summary of the method: (§5)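 Total lysates of A549 cells harvested at 0, 6, 12 and 24 h after exposure to 24 μM test agent or 100 nM vinblastine. Proteins resolved, transferred to PVDF and probed for Bcl-xL, Mcl-1, Bcl-2, Bax-1, Bid, PUMA, Bim, Bik and p53, with antibodies diluted in BlockAce and β-actin as loading reference.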

A549 [14] = assay: Effect on Mcl-1 protein expression in human A549 cells at 24 uM after 6 to 24 hrs by Western blot analysis; format: functional, cell-based; summary of the method: as §5
A549 [15] = assay: Effect on Bcl-2 protein expression in human A549 cells at 24 uM after 6 to 24 hrs by Western blot analysis; format: functional, cell-based; summary of the method: as §5
A549 [16] = assay: Effect on Bax-1 protein expression in human A549 cells at 24 uM after 6 to 24 hrs by Western blot analysis; format: functional, cell-based; summary of the method: as §5
A549 [17] = assay: Effect on Bid protein expression in human A549 cells at 24 uM after 6 to 24 hrs by Western blot analysis; format: functional, cell-based; summary of the method: as §5
A549 [18] = assay: Effect on Puma protein expression in human A549 cells at 24 uM after 6 to 24 hrs by Western blot analysis; format: functional, cell-based; summary of the method: as §5
A549 [19] = assay: Effect on BimEL protein expression in human A549 cells at 24 uM after 6 to 24 hrs by Western blot analysis; format: functional, cell-based; summary of the method: as §5
A549 [20] = assay: Effect on Bik protein expression in human A549 cells at 24 uM after 6 to 24 hrs by Western blot analysis; format: functional, cell-based; summary of the method: as §5
A549 [21] = assay: Effect on p53 protein expression in human A549 cells at 24 uM after 6 to 24 hrs by Western blot analysis; format: functional, cell-based; summary of the method: as §5
A549 [22] = assay: Induction of autophagy in human A549 cells assessed as increase in LC3-2 expression at 6 uM by Western blot analysis; format: functional, cell-based; settings: TDE = time-dependent effect
Summary of the method: (§6)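 A549 and MCF7 cells exposed to 6 μM compound, with everolimus 5 μM as autophagy positive control. Total lysates harvested at 0, 4, 8, 12 or 24 h. LC3-I and LC3-II (lipidated) levels assessed by Western blot with LC3B antibody.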

MCF7 = assay: Induction of autophagy in human MCF7 cells assessed as LC3 lipidation at 6 uM after 4 to 24 hrs by Western blot analysis; format: functional, cell-based; summary of the method: as §6
A549 [23] = assay: Prevention of autophagosome degradation in human A549 cells assessed as upregulation of p62 expression at 6 uM after 6 hrs by Western blot analysis; format: functional, cell-based; summary of the method: as §1
A549 [24] = assay: Induction of autophagic punctation in human A549 cells assessed as increase of puncta with LC3 at 6 uM after 6 hrs by immunofluorescence staining-based microscopic analysis relative to control; format: functional, cell-based; summary of the method: as §2
A549 [25] = assay: Induction of autophagic punctation in human A549 cells assessed as increase of puncta with p62 at 6 uM after 6 hrs by immunofluorescence staining-based microscopic analysis relative to control; format: functional, cell-based; summary of the method: as §2
A549 [26] = assay: Effect on localization of lysosome puncta with LAMP2 in human A549 cells at 6 uM after 6 hrs by immunofluorescence staining-based microscopic analysis relative to control; format: functional, cell-based; summary of the method: as §2
[27] = biological target: Serine/threonine-protein kinase mTOR (Homo sapiens) (UniProt P42345); assay: Effect on mTOR phosphorylation at ser2448 in human A549 cells at 6 uM after 3 to 24 hrs by Western blot analysis; format: cell-based; summary of the method: as §3
[28] = biological target: Serine/threonine-protein kinase mTOR (Homo sapiens) (UniProt P42345); assay: Inhibition of mTOR in human A549 cells assessed as downregulation of p70S6K phosphorylation at thr389 at 6 uM after 3 to 24 hrs by Western blot analysis; format: cell-based; summary of the method: as §3
A549 [29] = assay: Inhibition of AKT in human A549 cells assessed as downregulation of PRAS40 phosphorylation at thr246 at 6 uM after 3 to 12 hrs by Western blot analysis; format: cell-based; summary of the method: as §3
A549 [30] = assay: Inhibition of AKT phosphorylation at thr308 in human A549 cells at 6 uM after 3 to 24 hrs by Western blot analysis; format: cell-based; summary of the method: as §3
A549 [31] = assay: Inhibition of AKT phosphorylation at Ser473 in human A549 cells at 6 uM after 3 to 6 hrs by Western blot analysis; format: cell-based; summary of the method: as §3
[32] = biological target: T1, 3-phosphoinositide-dependent protein kinase 1 (Homo sapiens) (UniProt O15530); assay: Effect on PDK1 phosphorylation at Ser241 in human A549 cells at 6 uM after 3 to 24 hrs by Western blot analysis; format: cell-based; summary of the method: as §3
T1 sequence (whole entry): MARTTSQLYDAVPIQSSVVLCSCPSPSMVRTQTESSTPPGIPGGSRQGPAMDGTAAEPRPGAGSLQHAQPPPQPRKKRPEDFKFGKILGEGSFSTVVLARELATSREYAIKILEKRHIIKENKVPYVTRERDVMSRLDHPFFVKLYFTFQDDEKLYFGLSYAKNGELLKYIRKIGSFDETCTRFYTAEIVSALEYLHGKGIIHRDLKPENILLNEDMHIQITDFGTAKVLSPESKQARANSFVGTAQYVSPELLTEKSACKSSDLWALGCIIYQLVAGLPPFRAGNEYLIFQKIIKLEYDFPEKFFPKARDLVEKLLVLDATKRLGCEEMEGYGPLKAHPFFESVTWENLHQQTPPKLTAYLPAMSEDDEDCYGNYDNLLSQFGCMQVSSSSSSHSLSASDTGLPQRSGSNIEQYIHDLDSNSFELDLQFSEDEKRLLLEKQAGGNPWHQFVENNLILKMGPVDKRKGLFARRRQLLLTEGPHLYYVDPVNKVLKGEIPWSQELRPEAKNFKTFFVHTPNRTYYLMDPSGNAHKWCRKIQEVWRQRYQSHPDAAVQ

A549 [33] = assay: Effect on morphological changes in lysosome puncta in human A549 cells at 6 uM after 6 hrs by immunofluorescence staining-based microscopic analysis relative to control; format: functional, cell-based; summary of the method: as §2
A549 [34] = assay: Induction of autophagy in human A549 cells assessed as increase in LC3-2 expression at 6 uM after 4 to 24 hrs by Western blot analysis

## CO[C@H]1C[C@@H]2CC[C@@H](C)[C@@](O)(O2)C(=O)C(=O)N2CCCC[C@H]2C(=O)O[C@H]([C@H](C)C[C@@H]2CC[C@@H](OCCO)[C@H](OC)C2)CC(=O)[C@H](C)/C=C(\C)[C@@H](O)[C@@H](OC)C(=O)[C@H](C)C[C@H](C)/C=C/C=C/C=C/1C
A549 [1]
  Activity: inactive
A549 [2]
  Activity: Active
A549 [3]
  Activity: inactive
A549 [4]
  Activity: inactive
[5]
  inhibition: Active
[6]
  inhibition: Active
A549 [7]
  inhibition: inactive

## CC[C@@]12CCCN3CCc4c(n(c5ccccc45)[C@H](c4ccc(O)c5c4N[C@@H]4CC[C@@]6(CC)CCCN7CC[C@@]54[C@H]76)C1)[C@H]32 [BISLEUCONOTHINE A]
A549 [8]
  Activity: Dose-dependent effect
  IC50: 8 µM
A549 [9]
  Activity: Active
A549 [10]
  Activity: inactive
A549 [11]
  Activity: Active
A549 [12]
  Activity: inactive
A549 [13]
  Activity: inactive
A549 [14]
  Activity: inactive
A549 [15]
  Activity: inactive
A549 [16]
  Activity: inactive
A549 [17]
  Activity: inactive
A549 [18]
  Activity: inactive
A549 [19]
  Activity: inactive
A549 [20]
  Activity: inactive
A549 [21]
  Activity: inactive
A549 [22]
  Activity: tde
MCF7
  Activity: Active
A549 [23]
  Activity: Active
A549 [24]
  Activity: Active
A549 [25]
  Activity: Active
A549 [26]
  Activity: Active
[27]
  Activity: inactive
[28]
  inhibition: Active
A549 [29]
  inhibition: Active
A549 [30]
  inhibition: Active
A549 [31]
  inhibition: Active
[32]
  Activity: inactive
A549 [33]
  Activity: Active
A549 [34]
  Activity: Active
